The target of test [1] is Melanocyte-stimulating hormone receptor (Mus musculus, UniProt Q01727). Put plainly: Agonist activity at mouse MC1 receptor expressed in HEK293 cells after 6 hrs by cAMP-based beta-galactosidase reporter gene assay. The test is classed as functional, cell-based. In a few lines: (§1)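 HEK-293 cells stably expressing the mouse receptor, kept in DMEM with 10% fetal calf serum, transfected with CRE/β-galactosidase reporter. Efficacy is relative to NDP-MSH on the same plate. EC50 is the mean of duplicate wells from three or more independent experiments, fitted by nonlinear least squares.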

Test [2] has as its target T1, Melanocortin receptor 3 (Mus musculus, UniProt P33033). Put plainly: Agonist activity at mouse MC3 receptor expressed in HEK293 cells after 6 hrs by cAMP-based beta-galactosidase reporter gene assay. The test is classed as functional, cell-based. In a few lines: as §1
Test [3] has as its target Melanocortin receptor 5 (Mus musculus, UniProt P41149). Put plainly: Agonist activity at mouse MC5 receptor expressed in HEK293 cells after 6 hrs by cAMP-based beta-galactosidase reporter gene assay. It counts as functional, cell-based. In a few lines:
as §1

Test [4] has as its target Melanocortin receptor 4 (Mus musculus, UniProt P56450). Put plainly: Agonist activity at mouse MC4 receptor expressed in HEK293 cells after 6 hrs by cAMP-based beta-galactosidase reporter gene assay. The test is classed as functional, cell-based. The essentials: as §1
In test [5] the target is T1, Melanocortin receptor 3. Put plainly: Antagonist activity at mouse MC3 receptor expressed in HEK293 cells after 6 hrs by cAMP-based beta-galactosidase reporter gene assay. The following applies: read-out: pA2 (converted). It counts as functional, cell-based.
For test [6], the target named is Melanocortin receptor 3 (Mus musculus) (UniProt P33033). Put plainly: Partial agonist activity at mouse MC3 receptor expressed in HEK293 cells at 10^-4 M to 10^-12 M after 6 hrs by cAMP-based beta-galactosidase reporter gene assay. The test is classed as functional, cell-based. The essentials:
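In the mMC3R HEK-293 CRE/β-galactosidase reporter assay, cells were exposed 6 h to peptide at 10^-4 to 10^-12 M in IBMX/BSA medium. Maximal efficacy is expressed relative to NDP-MSH run on the same plate.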

The species named for test [7] is Mus musculus. Put plainly: Selectivity for mouse MC3 receptor over mouse MC4 receptor.

The structures appear in SMILES notation.

T1 sequence (P33033 whole entry): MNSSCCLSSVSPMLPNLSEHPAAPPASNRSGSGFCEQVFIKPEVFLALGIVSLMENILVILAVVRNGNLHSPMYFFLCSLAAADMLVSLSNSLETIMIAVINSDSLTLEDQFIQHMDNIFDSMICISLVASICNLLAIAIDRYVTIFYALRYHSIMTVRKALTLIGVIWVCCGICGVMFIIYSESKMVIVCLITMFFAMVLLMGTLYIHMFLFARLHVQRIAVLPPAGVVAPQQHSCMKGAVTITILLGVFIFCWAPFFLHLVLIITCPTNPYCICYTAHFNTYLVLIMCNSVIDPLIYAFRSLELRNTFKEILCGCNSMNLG
Sequence of Melanocortin receptor 5 (P41149 whole entry): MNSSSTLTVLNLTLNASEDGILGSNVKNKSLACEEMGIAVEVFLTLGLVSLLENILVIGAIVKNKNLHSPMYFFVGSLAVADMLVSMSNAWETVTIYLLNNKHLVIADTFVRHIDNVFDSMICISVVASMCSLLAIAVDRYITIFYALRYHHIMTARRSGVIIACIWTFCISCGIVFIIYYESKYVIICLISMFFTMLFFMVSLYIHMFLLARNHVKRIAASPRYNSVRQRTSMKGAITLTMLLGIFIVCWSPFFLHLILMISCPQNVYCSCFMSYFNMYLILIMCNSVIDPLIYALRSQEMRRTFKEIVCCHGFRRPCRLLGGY
Sequence of Melanocortin receptor 4 (P56450 whole entry): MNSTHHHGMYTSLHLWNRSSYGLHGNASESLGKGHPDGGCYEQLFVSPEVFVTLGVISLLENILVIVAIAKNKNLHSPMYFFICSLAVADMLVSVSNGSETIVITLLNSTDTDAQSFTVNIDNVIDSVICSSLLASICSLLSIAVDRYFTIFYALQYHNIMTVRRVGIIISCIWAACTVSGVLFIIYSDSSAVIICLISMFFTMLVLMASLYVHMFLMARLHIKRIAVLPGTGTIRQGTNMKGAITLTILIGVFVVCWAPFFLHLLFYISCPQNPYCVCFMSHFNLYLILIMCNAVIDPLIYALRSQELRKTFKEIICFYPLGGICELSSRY
Sequence of Melanocyte-stimulating hormone receptor (Q01727 whole entry): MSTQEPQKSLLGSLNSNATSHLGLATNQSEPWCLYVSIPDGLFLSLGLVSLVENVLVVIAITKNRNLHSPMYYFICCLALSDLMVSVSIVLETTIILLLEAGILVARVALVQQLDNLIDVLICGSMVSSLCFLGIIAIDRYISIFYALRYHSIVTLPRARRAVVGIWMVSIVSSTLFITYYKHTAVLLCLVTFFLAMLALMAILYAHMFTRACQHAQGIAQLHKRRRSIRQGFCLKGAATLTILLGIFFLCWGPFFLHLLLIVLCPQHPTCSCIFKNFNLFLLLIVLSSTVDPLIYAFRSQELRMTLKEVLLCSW
Sequence of Melanocortin receptor 3 (Mus musculus) (P33033 whole entry): as the sequence (P33033 whole entry) above

Take `C[C@@H]1NC(=O)[C@H](CC(N)=O)NC(=O)[C@H](Cc2c[nH]c3ccccc23)NC(=O)[C@H](CCCN=C(N)N)NC(=O)[C@@H](Cc2ccccc2)NC(=O)[C@H](Cc2cnc[nH]2)NC(=O)[C@@H](NC(=O)[C@@H](N)Cc2ccc(O)cc2)CSSC[C@@H](C(=O)N[C@@H](Cc2ccc(O)cc2)C(N)=O)NC(=O)[C@H](Cc2ccccc2)NC1=O`: the EC50 in test [1] worked out at 0.0003 µM; in test [2], 1.7 nM; in test [3], 0.00145 µM; in test [4] it was 0.00017 µM.

On to `C[C@@H]1NC(=O)[C@H](Cc2cnc[nH]2)NC(=O)[C@@H](NC(=O)[C@@H](N)Cc2ccc(O)cc2)CSSC[C@@H](C(=O)N[C@@H](Cc2ccc(O)cc2)C(N)=O)NC(=O)[C@H](Cc2ccccc2)NC(=O)[C@H](C)NC(=O)[C@H](CC(N)=O)NC(=O)[C@H](Cc2c[nH]c3ccccc23)N2C[C@H](CCCN=C(N)N)NC(=O)[C@@H](CSCC2=O)NC1=O`, for which the EC50 in test [1] turned out to be 12.5 µM; in test [2], 7720 nM; in test [3] it was 7.7 µM; in test [4], 20.1 µM.

For `C[C@@H]1NC(=O)[C@H](CC(N)=O)NC(=O)[C@H](Cc2c[nH]c3ccccc23)N2C[C@H](CCCNC(=N)N)NC(=O)[C@@H](CSCC2=O)NC(=O)[C@@H](Cc2cccc3ccccc23)NC(=O)[C@H](Cc2cnc[nH]2)NC(=O)[C@@H](NC(=O)[C@@H](N)Cc2ccc(O)cc2)CSSC[C@@H](C(=O)N[C@@H](Cc2ccc(O)cc2)C(N)=O)NC(=O)[C@H](Cc2ccccc2)NC1=O`, it took 190 nM to reach a half-maximal effect in test [2] (EC50).

For `C[C@@H]1NC(=O)[C@H](CC(N)=O)NC(=O)[C@H](Cc2c[nH]c3ccccc23)N2C[C@H](C)NC(=O)[C@@H](CSCC2=O)NC(=O)[C@@H](Cc2ccccc2)NC(=O)[C@H](Cc2cnc[nH]2)NC(=O)[C@@H](NC(=O)[C@@H](N)Cc2ccc(O)cc2)CSSC[C@@H](C(=O)N[C@@H](Cc2ccc(O)cc2)C(N)=O)NC(=O)[C@H](Cc2ccccc2)NC1=O`, in test [2], the midpoint of the response, the EC50, lay at 8070 nM.

Turning to `C[C@@H]1NC(=O)[C@H](CC(N)=O)NC(=O)[C@H](Cc2c[nH]c3ccccc23)N2C[C@H](CCCNC(=N)N)NC(=O)[C@@H](CSCC2=O)NC(=O)[C@@H](Cc2ccc(-c3ccccc3)cc2)NC(=O)[C@H](Cc2cnc[nH]2)NC(=O)[C@@H](NC(=O)[C@@H](N)Cc2ccc(O)cc2)CSSC[C@@H](C(=O)N[C@@H](Cc2ccc(O)cc2)C(N)=O)NC(=O)[C@H](Cc2ccccc2)NC1=O`, in test [5], the Kb was 0.126 nM. The compound also returned an Emax in test [6] of 10%. Further, in test [7], the Selectivity ratio is 5800.

Turning to `C[C@@H]1NC(=O)[C@H](CC(N)=O)NC(=O)[C@H](Cc2c[nH]c3ccccc23)N2C[C@H](CCCN=C(N)N)NC(=O)[C@@H](CSCC2=O)NC(=O)[C@@H](Cc2ccc3ccccc3c2)NC(=O)[C@H](Cc2cnc[nH]2)NC(=O)[C@@H](NC(=O)[C@@H](N)Cc2ccc(O)cc2)CSSC[C@@H](C(=O)N[C@@H](Cc2ccc(O)cc2)C(N)=O)NC(=O)[C@H](Cc2ccccc2)NC1=O`, the Kb in test [5] is 25.1 nM.

For the compound `C[C@@H]1NC(=O)[C@H](CC(N)=O)NC(=O)[C@H](Cc2c[nH]c3ccccc23)N2C[C@H](CCCNC(=N)N)NC(=O)[C@@H](CSCC2=O)NC(=O)[C@@H](Cc2ccc3ccccc3c2)NC(=O)[C@H](Cc2cnc[nH]2)NC(=O)[C@@H](NC(=O)[C@@H](N)Cc2ccc(O)cc2)CSSC[C@@H](C(=O)N[C@@H](Cc2ccc(O)cc2)C(N)=O)NC(=O)[C@H](Cc2ccccc2)NC1=O`, the Emax in test [6] came out at 20%.

Turning to `C[C@@H]1NC(=O)[C@H](CC(N)=O)NC(=O)[C@H](Cc2ccc(-c3ccccc3)cc2)N2C[C@H](CCCN=C(N)N)NC(=O)[C@@H](CSCC2=O)NC(=O)[C@@H](Cc2ccccc2)NC(=O)[C@H](Cc2cnc[nH]2)NC(=O)[C@@H](NC(=O)[C@@H](N)Cc2ccc(O)cc2)CSSC[C@@H](C(=O)N[C@@H](Cc2ccc(O)cc2)C(N)=O)NC(=O)[C@H](Cc2ccccc2)NC1=O`, the EC50 in test [2] was 230 nM.

In the case of `C[C@@H]1NC(=O)[C@H](CC(N)=O)NC(=O)[C@H](Cc2c[nH]c3ccccc23)N2C[C@H](CCCN=C(N)N)NC(=O)[C@@H](CSCC2=O)NC(=O)[C@@H](Cc2ccccc2)NC(=O)[C@H](Cc2cnc[nH]2)NC(=O)[C@@H](NC(=O)[C@@H](N)Cc2ccc(O)cc2)CSSC[C@@H](C(=O)N[C@@H](Cc2ccc(O)cc2)C(N)=O)NC(=O)[C@H](Cc2ccccc2)NC1=O`, the EC50 in test [2] was found to be 324 nM.

For the compound `C[C@@H]1NC(=O)[C@@H](NC(=O)[C@@H](N)Cc2ccc(O)cc2)CSSC[C@@H](C(=O)N[C@@H](Cc2ccc(O)cc2)C(N)=O)NC(=O)[C@H](Cc2ccccc2)NC(=O)[C@H](C)NC(=O)[C@H](CC(N)=O)NC(=O)[C@H](Cc2c[nH]c3ccccc23)N2C[C@H](CCCNC(=N)N)NC(=O)[C@@H](CSCC2=O)NC(=O)[C@@H](Cc2ccccc2)NC1=O`, the EC50 in test [2] came to 4020 nM. This EC50 lies about 12-fold higher than the previous one.

The compound `C[C@@H]1NC(=O)[C@H](CC(N)=O)NC(=O)[C@H](Cc2c[nH]c3ccccc23)N2C[C@H](CCCNC(=N)N)NC(=O)[C@@H](CSCC2=O)NC(=O)[C@@H](Cc2ccc(I)cc2)NC(=O)[C@H](Cc2cnc[nH]2)NC(=O)[C@@H](NC(=O)[C@@H](N)Cc2ccc(O)cc2)CSSC[C@@H](C(=O)N[C@@H](Cc2ccc(O)cc2)C(N)=O)NC(=O)[C@H](Cc2ccccc2)NC1=O` yielded an EC50 in test [2] of 49 nM.

With `C[C@@H]1NC(=O)[C@H](CC(N)=O)NC(=O)[C@H](Cc2c[nH]c3ccccc23)N2C[C@H](CCCNC(=N)N)NC(=O)[C@@H](CSCC2=O)NC(=O)[C@@H](Cc2ccccc2)NC(=O)[C@H](Cc2ccccc2)NC(=O)[C@@H](NC(=O)[C@@H](N)Cc2ccc(O)cc2)CSSC[C@@H](C(=O)N[C@@H](Cc2ccc(O)cc2)C(N)=O)NC(=O)[C@H](Cc2ccccc2)NC1=O`, in test [2], the EC50 stood at 4500 nM.

For the compound `C[C@@H]1NC(=O)[C@H](CC(N)=O)NC(=O)[C@H](Cc2c[nH]c3ccccc23)N2C[C@H](CCCCN)NC(=O)[C@@H](CSCC2=O)NC(=O)[C@@H](Cc2ccccc2)NC(=O)[C@H](Cc2cnc[nH]2)NC(=O)[C@@H](NC(=O)[C@@H](N)Cc2ccc(O)cc2)CSSC[C@@H](C(=O)N[C@@H](Cc2ccc(O)cc2)C(N)=O)NC(=O)[C@H](Cc2ccccc2)NC1=O`, in test [2], the EC50 amounted to 2540 nM. This EC50 lies about 1.8-fold lower than the previous one.

`C[C@@H]1NC(=O)[C@H](CC(N)=O)NC(=O)[C@H](Cc2c[nH]c3ccccc23)N2C[C@H](CCCNC(=N)N)NC(=O)[C@@H](CSCC2=O)NC(=O)[C@@H](Cc2ccccc2)NC(=O)[C@@H]2CCCN2C(=O)[C@@H](NC(=O)[C@@H](N)Cc2ccc(O)cc2)CSSC[C@@H](C(=O)N[C@@H](Cc2ccc(O)cc2)C(N)=O)NC(=O)[C@H](Cc2ccccc2)NC1=O` gave an EC50 in test [2] of 1900 nM.

As to `C[C@@H]1NC(=O)[C@H](CC(N)=O)NC(=O)[C@@H](Cc2ccc3ccccc3c2)N2C[C@H](CCCNC(=N)N)NC(=O)[C@@H](CSCC2=O)NC(=O)[C@@H](Cc2ccccc2)NC(=O)[C@H](Cc2cnc[nH]2)NC(=O)[C@@H](NC(=O)[C@@H](N)Cc2ccc(O)cc2)CSSC[C@@H](C(=O)N[C@@H](Cc2ccc(O)cc2)C(N)=O)NC(=O)[C@H](Cc2ccccc2)NC1=O`, the response in test [2] was half-maximal at 180 nM (EC50).

For the origin of these results see ChEMBL document CHEMBL2321783, “Structure-activity relationships of peptides incorporating a bioactive reverse-turn heterocycle at the melanocortin receptors: identification of a 5800-fold mouse melanocortin-3 receptor (mMC3R) selective antagonist/partial agonist versus the mouse melanocortin-4 receptor (mMC4R)” (J Med Chem, 2013).
